Data as given in ChEMBL document CHEMBL4428078, “Discovery of S3-Truncated, C-6 Heteroaryl Substituted Aminothiazine β-Site APP Cleaving Enzyme-1 (BACE1) Inhibitors” (J Med Chem, 2016).

How the values were obtained:
[1] = test system: Rattus norvegicus; assay: In vivo inhibition of BACE1 in po dosed rat assessed as reduction in total amyloid beta level in brain measured after 5 hrs by ELISA relative to control
[2] = Metabolic stability in rat liver microsomes assessed as compound remaining at 0.5 uM measured after 10 mins; type: ADME, Microsome; details: read-out: Stability
Procedure, shortened: (§1)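 Test compound at 0.5 µM incubated 10 min with mouse, rat or human liver microsomes. Read-out is percent of parent compound remaining.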

[3] = test system: Rattus norvegicus; assay: In vivo inhibition of BACE1 in po dosed rat assessed as reduction in brain amyloid beta40 level measured after 5 hrs by ELISA relative to control
[4] = Plasma concentration in mouse at 30 mg/kg, po measured after 3 hrs; type: ADME, organism-based
Procedure, shortened: (§2)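 Young mice given a single oral dose of 30 mg/kg. Total brain and plasma drug levels were measured 3 h post-dose and the brain/plasma ratio derived.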

[5] = molecular target: Beta-secretase 1 (Homo sapiens, UniProt P56817); assay: Inhibition of BACE1 in human H4 cells expressing swedish mutant APP751 assessed as reduction in amyloid beta level measured after 19 hrs; type: cell-based
[6] = Drug uptake in mouse brain at 30 mg/kg, po measured after 3 hrs; type: ADME, organism-based; details: read-out: Drug uptake
Procedure, shortened: as §2

[7] = Ratio of drug level in brain to plasma of mouse at 30 mg/kg, po measured at 3 hrs post dose; type: ADME, organism-based; details: read-out: BPR
Procedure, shortened: as §2

[8] = Metabolic stability in mouse liver microsomes assessed as compound remaining at 0.5 uM measured after 10 mins; type: ADME, Microsome; details: read-out: Stability
Procedure, shortened: as §1

[9] = Metabolic stability in human liver microsomes assessed as compound remaining at 0.5 uM measured after 10 mins; type: ADME, Microsome; details: read-out: Stability
Procedure, shortened: as §1

[10] = test system: Mus musculus; assay: In vivo inhibition of BACE1 in mouse assessed as reduction in brain amyloid beta level at 30 mg/kg, po measured after 3 hrs by ELISA relative to control; type: functional
Procedure, shortened: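 Young mice dosed orally at 30 mg/kg. Brain Aβ was measured 3 h post-dose and expressed as percent reduction.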

[11] = test system: Rattus norvegicus; assay: In vivo inhibition of BACE1 in po dosed rat assessed as reduction in brain amyloid beta42 level measured after 5 hrs by ELISA relative to control
[12] = Ratio of drug level in brain to plasma of rat at 10 mg/kg, po measured at 5 hrs post dose; type: ADME, organism-based; details: read-out: BPR
Procedure, shortened: (§3)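 Female rats dosed orally in PEG-400:EtOH:Tween 80 (84:15:1) at 1, 3 or 10 mg/kg. Plasma and brain were collected 5 h post-dose, N=5 rats/dose. Total drug concentrations were determined and the brain/plasma ratio calculated. Values are means with SD.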

[13] = Drug uptake in rat brain at 1 mg/kg, po measured after 5 hrs; type: ADME, organism-based; details: read-out: Drug uptake
Procedure, shortened: as §3

[14] = Plasma concentration in rat at 3 mg/kg, po measured after 5 hrs; type: ADME, organism-based
Procedure, shortened: as §3

[15] = molecular target: Cytochrome P450 2C9 (Homo sapiens, UniProt P11712); assay: Inhibition of recombinant human CYP2C9 preincubated for 10 mins followed by addition of MFC as substrate measured after 45 mins; type: ADME
Procedure, shortened: (§4)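 Inhibition of recombinant human CYP1A2, CYP2C9, CYP2C19, CYP2D6 and CYP3A4 enzymes, reported as IC50.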

[16] = Oral bioavailability in rat at 10 mg/kg measured after 5 hrs; type: ADME, organism-based; details: in vivo
Procedure, shortened: (§5)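 Rat IV/PO pharmacokinetics with a 2 mg/kg IV bolus and a 10 mg/kg oral dose. […] Oral bioavailability is calculated from the IV and PO AUC values.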

[17] = Fraction unbound in mouse plasma; type: ADME, cell-free
Procedure, shortened: (§6)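 Unbound fraction of drug determined in human, rat and mouse plasma, reported as percent unbound.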

[18] = Plasma concentration in rat at 1 mg/kg, po measured after 5 hrs; type: ADME, organism-based
Procedure, shortened: as §3

[19] = Ratio of fraction unbound in rat plasma to IC50 for BACE1 in human H4 cells expressing swedish mutant APP751; type: ADME, cell-based
[20] = molecular target: Cytochrome P450 3A4 (Homo sapiens, UniProt P08684); assay: Inhibition of recombinant human CYP3A4 preincubated for 10 mins followed by addition of BFC as substrate measured after 45 mins; type: ADME
Procedure, shortened: as §4

[21] = Volume of distribution in rat plasma at 2 mg/kg, iv administered as bolus or 10 mg/kg, po; type: ADME, organism-based
Procedure, shortened: (§7)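 Rats given a 2 mg/kg IV bolus or 10 mg/kg orally for IV/PO pharmacokinetics. Clearance and volume of distribution come from the IV arm. Clearance is also expressed against rat hepatic blood flow.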

[22] = Clearance in rat plasma at 2 mg/kg, iv administered as bolus or 10 mg/kg, po relative to hepatic blood flow; type: ADME, organism-based; details: in vivo
Procedure, shortened: as §7

[23] = Drug uptake in rat brain at 3 mg/kg, po measured after 5 hrs; type: ADME, organism-based; details: read-out: Drug uptake
Procedure, shortened: as §3

[24] = test system: Rattus norvegicus; assay: In vivo inhibition of BACE1 in po dosed rat assessed as reduction in brain amyloid beta42 level measured after 5 hrs by ELISA
[25] = Fraction unbound in rat plasma; type: ADME, cell-free
Procedure, shortened: as §6

[26] = Ratio of drug level in brain to plasma of rat at 3 mg/kg, po measured at 5 hrs post dose; type: ADME, organism-based; details: read-out: BPR
Procedure, shortened: as §3

[27] = Fraction unbound in rat plasma at 1 to 10 mg/kg, po; type: ADME, organism-based; details: in vivo
[28] = Clearance in rat plasma at 2 mg/kg, iv administered as bolus or 10 mg/kg, po; type: ADME, organism-based
Procedure, shortened: as §7

[29] = Cmax in rat at 10 mg/kg, po measured after 5 hrs; type: ADME, organism-based; parameters: dose 10 mg/kg, route oral; details: in vivo
Procedure, shortened: as §5

[30] = molecular target: Cytochrome P450 2C19 (Homo sapiens, UniProt P33261); assay: Inhibition of recombinant human CYP2C19 preincubated for 10 mins followed by addition of CEC as substrate measured after 45 mins; type: ADME
Procedure, shortened: as §4

[31] = Plasma concentration in rat at 10 mg/kg, po measured after 5 hrs; type: ADME, organism-based
Procedure, shortened: as §3

[32] = molecular target: T1, Cytochrome P450 1A2 (Homo sapiens, UniProt P05177); assay: Inhibition of recombinant human CYP1A2 preincubated for 10 mins followed by addition of CEC as substrate measured after 45 mins; type: ADME
T1 sequence (P05177 whole entry): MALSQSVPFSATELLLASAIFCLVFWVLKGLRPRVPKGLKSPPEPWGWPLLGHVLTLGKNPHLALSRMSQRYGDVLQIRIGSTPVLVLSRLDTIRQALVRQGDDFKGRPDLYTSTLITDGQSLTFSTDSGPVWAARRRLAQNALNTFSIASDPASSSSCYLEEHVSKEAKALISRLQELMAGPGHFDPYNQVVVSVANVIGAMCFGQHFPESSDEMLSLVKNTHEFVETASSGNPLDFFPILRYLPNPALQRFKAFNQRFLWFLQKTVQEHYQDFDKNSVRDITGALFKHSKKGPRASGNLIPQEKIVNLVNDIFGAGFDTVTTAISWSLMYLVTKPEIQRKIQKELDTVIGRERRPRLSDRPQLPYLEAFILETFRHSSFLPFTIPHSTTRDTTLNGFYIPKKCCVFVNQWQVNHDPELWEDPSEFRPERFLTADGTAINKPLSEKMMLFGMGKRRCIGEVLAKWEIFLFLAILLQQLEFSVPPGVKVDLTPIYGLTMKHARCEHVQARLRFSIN
Procedure, shortened: as §4

[33] = molecular target: Cytochrome P450 2D6 (Homo sapiens, UniProt P10635); assay: Inhibition of recombinant human CYP2D6 preincubated for 10 mins followed by addition of AMMC as substrate measured after 45 mins; type: ADME
Procedure, shortened: as §4

[34] = Ratio of drug level in brain to plasma of rat at 1 mg/kg, po measured at 5 hrs post dose; type: ADME, organism-based; details: read-out: BPR
Procedure, shortened: as §3

[35] = Fraction unbound in human plasma; type: ADME, cell-free
Procedure, shortened: as §6

[36] = Drug uptake in rat brain at 10 mg/kg, po measured after 5 hrs; type: ADME, organism-based; details: read-out: Drug uptake
Procedure, shortened: as §3

Chain of Beta-secretase 1 (P56817 whole entry): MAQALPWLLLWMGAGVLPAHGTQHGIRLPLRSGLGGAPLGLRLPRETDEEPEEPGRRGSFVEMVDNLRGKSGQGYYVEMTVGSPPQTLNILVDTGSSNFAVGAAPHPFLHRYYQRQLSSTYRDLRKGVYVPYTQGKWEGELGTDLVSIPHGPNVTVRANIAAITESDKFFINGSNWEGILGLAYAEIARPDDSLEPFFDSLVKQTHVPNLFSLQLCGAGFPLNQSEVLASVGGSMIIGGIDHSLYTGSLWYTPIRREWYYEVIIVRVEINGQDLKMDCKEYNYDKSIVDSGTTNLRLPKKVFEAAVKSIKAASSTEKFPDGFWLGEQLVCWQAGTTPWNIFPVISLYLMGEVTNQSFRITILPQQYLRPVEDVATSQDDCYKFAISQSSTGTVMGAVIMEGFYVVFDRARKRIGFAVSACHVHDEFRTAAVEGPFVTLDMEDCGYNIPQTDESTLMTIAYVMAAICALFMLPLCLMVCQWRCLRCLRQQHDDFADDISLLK
Chain of Cytochrome P450 2C9 (P11712 whole entry): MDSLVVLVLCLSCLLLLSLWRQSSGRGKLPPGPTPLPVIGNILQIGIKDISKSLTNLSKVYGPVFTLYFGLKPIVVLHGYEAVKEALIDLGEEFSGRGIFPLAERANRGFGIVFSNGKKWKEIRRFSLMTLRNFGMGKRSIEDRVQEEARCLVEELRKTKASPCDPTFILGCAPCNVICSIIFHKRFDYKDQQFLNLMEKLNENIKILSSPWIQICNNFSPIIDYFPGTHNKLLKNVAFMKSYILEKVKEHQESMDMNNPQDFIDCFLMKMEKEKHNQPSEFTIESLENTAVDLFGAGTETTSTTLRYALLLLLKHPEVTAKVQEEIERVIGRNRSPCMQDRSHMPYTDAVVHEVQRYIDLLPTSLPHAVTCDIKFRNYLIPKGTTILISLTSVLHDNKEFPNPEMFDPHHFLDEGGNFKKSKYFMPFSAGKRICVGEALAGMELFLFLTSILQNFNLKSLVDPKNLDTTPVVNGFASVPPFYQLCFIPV
Chain of Cytochrome P450 2D6 (P10635 whole entry): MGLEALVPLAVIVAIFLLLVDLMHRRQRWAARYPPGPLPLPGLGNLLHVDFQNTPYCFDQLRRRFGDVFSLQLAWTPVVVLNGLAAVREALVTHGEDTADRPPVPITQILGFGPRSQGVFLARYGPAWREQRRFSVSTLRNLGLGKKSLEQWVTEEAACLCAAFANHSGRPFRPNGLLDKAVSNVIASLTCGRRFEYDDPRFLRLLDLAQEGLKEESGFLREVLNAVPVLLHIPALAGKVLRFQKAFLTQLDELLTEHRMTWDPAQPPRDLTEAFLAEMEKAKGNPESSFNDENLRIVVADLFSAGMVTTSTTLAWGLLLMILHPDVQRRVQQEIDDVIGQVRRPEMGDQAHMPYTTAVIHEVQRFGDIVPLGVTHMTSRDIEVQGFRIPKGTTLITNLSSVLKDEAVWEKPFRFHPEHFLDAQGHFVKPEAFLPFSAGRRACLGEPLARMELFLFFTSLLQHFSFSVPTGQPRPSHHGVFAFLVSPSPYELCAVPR
Chain of Cytochrome P450 3A4 (P08684 whole entry): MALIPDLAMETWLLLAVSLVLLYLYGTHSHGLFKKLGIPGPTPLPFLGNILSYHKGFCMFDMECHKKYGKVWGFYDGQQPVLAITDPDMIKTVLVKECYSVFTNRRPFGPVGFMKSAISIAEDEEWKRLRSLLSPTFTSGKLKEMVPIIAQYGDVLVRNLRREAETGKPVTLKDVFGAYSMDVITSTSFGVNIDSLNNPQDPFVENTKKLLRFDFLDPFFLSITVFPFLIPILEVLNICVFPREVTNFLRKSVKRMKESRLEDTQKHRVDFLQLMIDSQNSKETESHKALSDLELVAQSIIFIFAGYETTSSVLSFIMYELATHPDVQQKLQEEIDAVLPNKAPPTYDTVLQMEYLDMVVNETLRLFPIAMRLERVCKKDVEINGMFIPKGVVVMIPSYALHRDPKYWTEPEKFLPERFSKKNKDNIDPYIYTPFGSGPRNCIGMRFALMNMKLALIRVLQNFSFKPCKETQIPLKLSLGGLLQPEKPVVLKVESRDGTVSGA
Chain of Cytochrome P450 2C19 (P33261 whole entry): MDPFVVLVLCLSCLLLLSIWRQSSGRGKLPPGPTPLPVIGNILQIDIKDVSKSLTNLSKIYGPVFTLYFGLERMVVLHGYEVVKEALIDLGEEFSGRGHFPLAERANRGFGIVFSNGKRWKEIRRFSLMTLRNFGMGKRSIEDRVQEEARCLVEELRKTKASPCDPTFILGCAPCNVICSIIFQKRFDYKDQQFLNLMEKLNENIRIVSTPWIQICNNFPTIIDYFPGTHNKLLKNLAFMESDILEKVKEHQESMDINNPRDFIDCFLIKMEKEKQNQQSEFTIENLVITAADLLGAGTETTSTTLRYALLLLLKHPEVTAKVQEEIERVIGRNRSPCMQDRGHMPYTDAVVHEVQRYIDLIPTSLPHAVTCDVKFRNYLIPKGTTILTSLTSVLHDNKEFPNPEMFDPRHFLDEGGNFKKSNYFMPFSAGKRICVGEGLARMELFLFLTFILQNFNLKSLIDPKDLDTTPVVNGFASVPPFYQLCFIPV

## Cc1noc(C)c1[C@@H]1C[C@@](C)(c2ccc(F)cc2F)N=C(N)S1
[1]
  inhibition: Dose-dependent effect
[2]
  remaining at 10 min, 0.5 µM: 78%
[3]
  inhibition: Dose-dependent effect
[4]
  concentration at 3 h: 4.8 µM
[5]
  IC50: 150 nM
[6]
  concentration at 3 h: 3.6 µM
[7]
  Kp at 3 h: 0.75
[8]
  remaining at 10 min, 0.5 µM: 72%
[9]
  remaining at 10 min, 0.5 µM: 24%
[10]
  inhibition in vivo at 30 mg/kg: 62%
[11]
  inhibition: Dose-dependent effect

## C[C@@]1(c2ccc(F)cc2F)C[C@@H](c2cncnc2)SC(N)=N1
[12]
  Kp at 5 h: 1.8
[1]
  inhibition: Dose-dependent effect
[2]
  remaining at 10 min, 0.5 µM: 95%
[13]
  concentration at 5 h: 2.3 µM
[3]
  inhibition: Dose-dependent effect
[4]
  concentration at 3 h: 6.7 µM
[14]
  concentration at 5 h: 1.8 µM
[15]
  IC50: > 20000 nM
[5]
  IC50: 310 nM
[6]
  concentration at 3 h: 6.7 µM
[16]
  bioavailability: > 100%
[17]
  fraction unbound: 0.42
[18]
  concentration at 5 h: 0.82 µM
[19]
  Ratio: 6
[20]
  IC50: > 20000 nM
[7]
  Kp at 3 h: 1.8
[21]
  Vd: 8.2 L/kg
[22]
  CL: 20%
[23]
  concentration at 5 h: 2.8 µM
[24]
  EC50: 3800 nM
[25]
  fraction unbound: 0.48
[8]
  remaining at 10 min, 0.5 µM: 68%
[26]
  Kp at 5 h: 1.8
[27]
  Cp(f): 1.8 µM
[28]
  clearance: 12 mL/min/kg
[29]
  Cmax: 3.7 µM
[9]
  remaining at 10 min, 0.5 µM: 90%
[30]
  IC50: 9000 nM
[31]
  concentration at 5 h: 6.6 µM
[11]
  inhibition: Dose-dependent effect
[32]
  IC50: > 20000 nM
[33]
  IC50: > 20000 nM
[34]
  Kp at 5 h: 2.8
[35]
  fraction unbound: 0.37
[36]
  concentration at 5 h: 12 µM

## Cn1nccc1[C@@H]1C[C@@](C)(c2ccc(F)cc2F)N=C(N)S1
[2]
  remaining at 10 min, 0.5 µM: 78%
[4]
  concentration at 3 h: 4.3 µM
[5]
  IC50: 350 nM
[6]
  concentration at 3 h: 4.3 µM
[7]
  Kp at 3 h: 1.3
[8]
  remaining at 10 min, 0.5 µM: 72%
[9]
  remaining at 10 min, 0.5 µM: 70%
[10]
  inhibition in vivo at 30 mg/kg: 62%

## Cc1nocc1[C@@H]1C[C@@](C)(c2ccc(F)cc2F)N=C(N)S1
[2]
  remaining at 10 min, 0.5 µM: 77%
[5]
  IC50: 300 nM
[8]
  remaining at 10 min, 0.5 µM: 80%
[9]
  remaining at 10 min, 0.5 µM: 65%

## Cc1noc(C)c1[C@@H]1C[C@@](C)(c2ccc(F)cc2)N=C(N)S1
[2]
  remaining at 10 min, 0.5 µM: 78%
[5]
  IC50: 600 nM
[8]
  remaining at 10 min, 0.5 µM: 90%
[9]
  remaining at 10 min, 0.5 µM: 73%

## Cc1onc(-c2ccc(F)cc2)c1[C@@H]1C[C@@](C)(c2ccc(F)cc2F)N=C(N)S1
[2]
  remaining at 10 min, 0.5 µM: 35%
[5]
  IC50: 320 nM
[8]
  remaining at 10 min, 0.5 µM: 23%
[9]
  remaining at 10 min, 0.5 µM: 24%

## Cc1onc(-c2cccnc2)c1[C@@H]1C[C@@](C)(c2ccc(F)cc2F)N=C(N)S1
[2]
  remaining at 10 min, 0.5 µM: 5%
[5]
  IC50: 180 nM
[8]
  remaining at 10 min, 0.5 µM: 6%
[9]
  remaining at 10 min, 0.5 µM: 17%

## Cc1noc(-c2ccc(F)cc2)c1[C@@H]1C[C@@](C)(c2ccc(F)cc2F)N=C(N)S1
[2]
  remaining at 10 min, 0.5 µM: 88%
[5]
  IC50: 410 nM
[8]
  remaining at 10 min, 0.5 µM: 53%
[9]
  remaining at 10 min, 0.5 µM: 45%
